IMP-1 inh = IMP-1 metallo-beta-lactamase inhibitors, primary screen, biochemical, epi-absorbance readout, Pseudomonas aeruginosa enzyme; AID 1556, 2009; inhibition, % at 5.6 µM; metallo-beta-lactamase IMP-1 (Pseudomonas aeruginosa); 290,000 compounds, 0.45% hits; purified IMP-1, nitrocefin hydrolysis, epi-absorbance fluorescence;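 active = inhibition above the mean plus 3 SD of all compounds in the same screening run, cut at about 4.5% in these data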;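 also: 0% = IMP-1 with DMSO and 100% = DMSO wells lacking enzyme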
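System: purified recombinant IMP-1 beta-lactamase. Medium: Zinc- and detergent-supplemented HEPES buffer, pH 7.1. Compound: one 5.6 µM dose […]. Schedule: 15 min preincubation plus 25 min reaction at 25 °C. Technique: Epi-absorbance fluorescence, 480 nm excitation, 530 nm emission.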
Calb FLC = C. albicans growth inhibition with fluconazole, primary screen, CaCi-2 strain, Alamar Blue fluorescence; C. albicans CaCi-2 + fluconazole, 48 h; growth inhibition, % (no concentration beside the values); 300,000 compounds, 0.57% hits;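 active = growth inhibition above about 58% in most replicates, limit read from the data, passing the limit was not always enough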;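 also: all wells also contain fluconazole at 8 µg/ml as a sub-toxic cotreatment; 0% = median of DMSO wells and 100% = median of geldanamycin control wells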
ASAP1 GAP inh = inhibitors of human ASAP1 ArfGAP activity, primary screen, biochemical, fluorescence polarization | Arf-GAP with SH3 domain, ANK repeat and PH domain-containing protein 1 (Homo sapiens), … | inhibition, % at 16.5 µM | ASAP1-stimulated ARF1 GTP hydrolysis, GDP FP detection | AID 624377, 2012 | 360,000 compounds, 0.19% hits; in the data active = inhibition above about 25%;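 also: 0% = vehicle with enzyme and substrate and 100% = no enzyme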
Target sequence (Q9ULH1 325-724 limits assumed): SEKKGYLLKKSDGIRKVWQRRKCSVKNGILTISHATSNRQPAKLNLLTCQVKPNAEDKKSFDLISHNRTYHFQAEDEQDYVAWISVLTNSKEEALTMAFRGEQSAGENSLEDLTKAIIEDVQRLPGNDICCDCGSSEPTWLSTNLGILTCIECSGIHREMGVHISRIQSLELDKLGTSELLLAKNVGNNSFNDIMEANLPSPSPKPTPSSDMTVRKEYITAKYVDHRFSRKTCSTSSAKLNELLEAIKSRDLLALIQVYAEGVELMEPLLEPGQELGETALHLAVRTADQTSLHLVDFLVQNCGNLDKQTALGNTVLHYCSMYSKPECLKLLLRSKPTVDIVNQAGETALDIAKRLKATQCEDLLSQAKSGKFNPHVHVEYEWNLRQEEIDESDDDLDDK
ARFGAP1 inhibitor = inhibitors of rat ARFGAP1 GAP activity, primary screen, biochemical, fluorescence polarization, GDP tracer. 360,000 compounds, 0.26% hits. Arfgap1-stimulated ARF1 GTP hydrolysis, GDP FP detection. inhibition, % at 16.5 µM. ADP-ribosylation factor GTPase-activating protein 1 (Rattus norvegicus), Q62848. AID 651572, 2012;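 active = inhibition above a per-plate limit, mean inhibition of low control wells plus 3 SD, cut at about 25% in these data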;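 also: 0% = DMSO wells with enzyme and 100% = wells lacking Arfgap1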
Target sequence (Q62848 1-136 limits assumed): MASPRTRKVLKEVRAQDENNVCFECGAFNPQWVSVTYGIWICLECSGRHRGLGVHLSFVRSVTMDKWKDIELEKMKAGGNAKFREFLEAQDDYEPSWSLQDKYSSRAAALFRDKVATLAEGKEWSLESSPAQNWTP
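Material: rat Arfgap1 GAP domain (His6, aa 1-136), purified enzyme. Also added: human ARF1(Δ1-17)-GTP substrate. Compound dosing: 16.5 µM single point, 1.26% DMSO. Timing: enzyme reaction 120 min at 25 °C after 20 min preincubation. Signal: GDP detection by fluorescence polarization. Read-out basis: percent inhibition of GAP-stimulated GDP formation, scaled between DMSO and no-Arfgap1 medians.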
VIM-2 inh = VIM-2 metallo-beta-lactamase inhibitors, primary screen, biochemical, epi-absorbance readout, Pseudomonas aeruginosa enzyme; inhibition, % at 5.6 µM; 290,000 compounds, 0.89% hits; AID 1527, 2009; purified VIM-2, nitrocefin hydrolysis, epi-absorbance fluorescence;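 active = inhibition above the mean of all tested compounds plus 3 SD, cutoff set per screening run, cut at about 7.5% in these data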;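 also: red hydrolysis product quenches plate fluorescence so inhibitors raise well fluorescence; 0% = enzyme with DMSO and 100% = DMSO without enzyme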
PHOSPHO1 inh = PubChem AID 1565; 290,000 compounds, 1.1% hits; recombinant PHOSPHO1, absorbance phosphatase assay; Phosphoethanolamine/phosphocholine phosphatase (Homo sapiens), Q8TCT1; inhibition, % at 13.3 µM; in the data active = inhibition above about 60%
The depositor's hits bear a star; nt = no result given. Most compounds without a hit are left out; they make up all but 2.6% or so of the library.

SMILES | IMP-1 inh | Calb FLC | ASAP1 GAP inh | ARFGAP1 inhibitor | VIM-2 inh | PHOSPHO1 inh
COC(=O)c1cc2c(c3c4ccccc4n(S(=O)(=O)c4ccc(C)cc4)c13)C(=O)N(Cc1ccccc1)C2 | nt | nt | 2 | 4 | nt | nt
CCCCN(C(=O)/C=C/c1ccco1)c1c(N)n(Cc2ccccc2)c(=O)[nH]c1=O | 1 | 113* | 2 | 4 | 0 | 4
Cc1ccc([N+](=O)[O-])cc1NC(=O)c1cccnc1 | -3 | -2 | -3 | 10 | -4 | 19
CS(=O)(=O)N1CCN(c2ccc(NC(=O)COc3ccccc3[N+](=O)[O-])cc2)CC1 | -1 | -5 | 4 | 1 | -3 | 27
C#CCNC(=O)C[C@@H]1C[C@@]2(C(=O)OC)CCCCC=C2N(CCCCCCCC)C1=O | nt | nt | 4 | -9 | nt | nt
Cc1cccc(-c2cccc3[nH]c4c(c23)CCN2C(=O)[C@H]3[C@H](C)ON(C)[C@H]3C[C@@H]42)c1 | nt | nt | 4 | 4 | nt | nt
COc1ccc(C2=CSC3=NCCN23)cc1OC | -4 | -30 | -19 | -7 | 9.0* | 39
O=C(CSc1nnc(-c2ccncc2)o1)N1CCCCCC1 | -2 | 16 | -13 | -3 | -5 | 68*
COc1ccc2c(c1)c(C(=O)CN1CCC3(CC1)OCCO3)c(C)n2C | -5 | -17 | -11 | 0 | -2 | 97*
CSc1nc(NCCCO)c2c3c(sc2n1)CN(C)CC3 | -1 | -15 | -2 | 8 | 9.4* | 20
O=C(N/C(=C/c1cccc(Br)c1)C(=O)N1CCCCC1)c1ccco1 | nt | nt | 12 | 7 | nt | nt
Cc1ccc2cccnc2c1NC(=S)NC(=O)c1ccccc1 | 0 | 34 | 1 | 1 | -2 | 69*
COc1cc(-c2ccc3c(=O)c4ccccc4n(C)c3c2)cc(OC)c1OC | -1 | -3 | 16 | 15 | 12* | 25
Cn1c(NCc2ccccc2F)nc2cc(-c3cccc(C(F)(F)F)c3)sc2c1=O | nt | nt | 14 | -11 | nt | nt
O=C(CSc1ccccc1)N1CCN(c2ccccn2)CC1 | -1 | 16 | 9 | 0 | -2 | 42
Cc1cc(NC(=O)CSc2nnc(-c3cccc(F)c3)n2N)no1 | nt | nt | 18 | 3 | nt | nt
Cc1ccc(N2CC(C(=O)NC3=NCCS3)CC2=O)cc1 (stereo unspecified) | -3 | 6 | 3 | 2 | -2 | 0
C[C@@H]1CN([C@@H](C)CO)C(=O)CCCn2cc(nn2)CO[C@H]1CN(C)C(=O)C1CC1 | nt | nt | 9 | 0 | nt | nt
O=c1c(Br)ccc(Br)cc1Br | nt | nt | -7 | -9 | nt | nt
Nc1nc2c(ncn2[C@@H]2O[C@H](C(=O)N[C@H](Cc3ccccc3)C(=O)NCc3ccccc3)[C@@H](O)[C@H]2O)c(=O)[nH]1 | nt | nt | -9 | 11 | nt | nt
CCC(CC)CN1CCC(CN2C(=S)NC[C@@H]2Cc2ccccc2)CC1 | nt | nt | 0 | 15 | nt | nt
Oc1ccccc1C(Nc1nccs1)c1ccc2cccnc2c1O (stereo unspecified) | -4 | 95* | -4 | 8 | -3 | 27
COC(=O)c1cccc(-n2c(C)cc(O)cc2=O)c1 | nt | nt | -6 | 0 | nt | nt
Cc1cc(O)cc(=O)n1-c1ccc(OC(F)F)cc1 | nt | nt | 3 | 11 | nt | nt
c1cc2cc(-c3c(-c4ccc5c(c4)OCO5)noc3-c3ccsc3)ccc2[nH]1 | -5 | -1 | 14 | 29* | -2 | -41
COc1cccc(C(C[N+](=O)[O-])c2c(C)[nH]n(-c3ccccc3)c2=O)c1 (stereo unspecified) | 2 | -20 | 3 | 12 | 12* | 30
COCCCn1c(-c2ccc(S(=O)(=O)N3CCOCC3)cc2)csc1=Nc1ccccc1 | 0 | -5 | -1 | -3 | -2 | 69*
O=[N+]([O-])c1cc(Br)c(O)c(/C=N/Nc2nnnn2-c2cccc3ccccc23)c1 | 4.8* | 69 | -3 | -3 | -3 | -5
